Residues, ends and D or L forms follow the SMILES beside them.
Legend:
[1] = test system: NL4–3 strain of HIV-1 (X4 strain); experiment: Anti-HIV-1 entry assay, one-day culture, intracellular p24 antigen in PBMCs; assay type: cell-based; details: unlinked control fragments alone; assay format not stated
CXCR4 = CXCR4 (Homo sapiens, UniProt P61073); experiment: CXCR4 internalization assay, CHO-CXCR4-FLAG cells; assay type: cell-based; details: 1h of treatment at 100 nM
Summary of the method: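 CHO cells expressing N-terminally FLAG-tagged CXCR4 washed at 4°C in RPMI 1640 with 0.5% BSA. Seeded 3×10^5/well and exposed at 37°C to graded test compound, with SDF-1α as positive control. Surface receptor stained with anti-FLAG then FITC anti-mouse antibody, each 30 min at 4°C, and read at 485/528 nm. At least three independent experiments, mean ± SEM.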

CXCR4, sequence (P61073 whole entry): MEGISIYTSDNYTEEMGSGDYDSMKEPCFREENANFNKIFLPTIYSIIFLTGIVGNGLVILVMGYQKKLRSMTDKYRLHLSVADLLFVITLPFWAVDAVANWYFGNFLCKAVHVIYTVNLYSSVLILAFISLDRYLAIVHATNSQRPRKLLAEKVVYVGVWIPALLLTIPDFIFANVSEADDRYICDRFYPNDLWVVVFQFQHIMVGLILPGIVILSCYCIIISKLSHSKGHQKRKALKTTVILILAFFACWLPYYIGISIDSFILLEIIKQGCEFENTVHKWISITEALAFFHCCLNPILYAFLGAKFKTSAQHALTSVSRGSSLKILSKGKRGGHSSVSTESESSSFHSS

Compound	antiviral activity [1]	CXCR4 internalization (CXCR4) [%]
C[C@@H](O)[C@H](NC(=O)[C@H](CCCNC(=N)N)NC(=O)[C@@H]1CCCN1C(=O)[C@H](CC(N)=O)NC(=O)[C@H](CC(N)=O)NC(=O)[C@H](CC(N)=O)NC(=O)[C@@H](NC(=O)[C@H](CCCCN)NC(=O)[C@H](CCCNC(=N)N)NC(=O)[C@H](CCCCN)NC(=O)CCCCCN)[C@@H](C)O)C(=O)N[C@@H](CS)C(N)=O [AR6r] (HELM PEPTIDE1{[NCCCCCC(=O)[*:2]].K.R.K.T.N.N.N.P.R.T.C.[am]}$$$$V2.0)	did not show any antiviral activity	
SDF-1α		43.87
